Measurements taken from ChEMBL document CHEMBL3259586, “Localization and interaction of hydroxyflavones with lipid bilayer model membranes: a study using DSC and multinuclear NMR” (Eur J Med Chem, 2014).
Converted amounts (≈) assume the structure as drawn. The source made the active and inactive calls. The calls are words filed in the database; no cut-off is given here.

Columns and labels:
Lipid bilayer [1] = test: Binding affinity to DPPC lipid bilayer assessed as decrease in melting temperature by differential scanning calorimetric analysis
Outline: (§1)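 DPPC multilamellar vesicles made from chloroform lipid solution, lipid held at 50 mM, drug/lipid molar ratios 1:20 to 1:2; DSC heating scans give pretransition (Tp) and main transition (Tm) temperatures; repeat scans of the same samples.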

[2] = Binding affinity to multilamellar vesicles by NMR titration method
Outline: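 NMR titration with drug held at 10 mM and lipid varied 1-10 mM; lipid stock in D2O, drug stock in methanol, both diluted; TSP added as reference; fraction bound derived from chemical shift changes.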

[3] = system: Radical scavenging activity; test: Antioxidant activity assessed as DPPH radical scavenging activity after 30 mins; type: functional
Outline: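 Test compounds at varied concentrations added to methanolic DPPH with 0.1 M Tris-HCl buffer; absorbance read at 517 nm after 30 min incubation; IC50 read graphically from dose-response curves; at least three experiments.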

Lipid bilayer [4] = test: Binding affinity to DPPC lipid bilayer assessed as melting temperature at 1:10 drug to DPPC molar ratio by differential scanning calorimetric analysis; outline: as §1
[5] = Binding affinity to multilamellar vesicles of DPPC assessed as increase in chemical shift anisotropy at 323 K by [31P]-NMR spectroscopic analysis
Outline: (§2)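 Lipid held at 100 mM for NMR samples with flavone at 10 to 50 mM; multilamellar vesicles from chloroform-dissolved DPPC; unilamellar vesicles made by sonicating lipid dispersions at 50% duty cycle until optically clear.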

Lipid bilayer [6] = test: Binding affinity to DPPC lipid bilayer assessed as melting temperature at 1:20 drug to DPPC molar ratio by differential scanning calorimetric analysis; outline: as §1
Lipid bilayer [7] = test: Binding affinity to DPPC lipid bilayer assessed as pre-transition temperature at 1:10 drug to DPPC molar ratio by differential scanning calorimetric analysis; outline: as §1
Lipid bilayer [8] = test: Binding affinity to unilamellar vesicles of DPPC in D2O at 1:5 drug to lipid molar ratio at 323 K by [13C]-NMR spectroscopic analysis; outline: as §2
Lipid bilayer [9] = test: Binding affinity to DPPC lipid bilayer assessed as pre-transition temperature at 1:5 drug to DPPC molar ratio by differential scanning calorimetric analysis; outline: as §1
Lipid bilayer [10] = test: Binding affinity to unilamellar vesicles of DPPC in D2O at 1:5 drug to lipid molar ratio at 323 K by [1H]-NMR spectroscopic analysis; outline: as §2
K562 = test: Antiproliferative activity against human K562 cells assessed as cell growth at 10^-4 ug/ml after 48 hrs by sulforhodamine B assay relative to control; type: functional; conditions: K562, 48 h, read-out: Activity
Outline: (§3)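 Sulforhodamine B assay; cells grown in RPMI 1640 with 10% fetal bovine serum and 2 mM L-glutamine; compounds dissolved in DMSO, diluted into culture medium; incubated 48 h under standard conditions; percent growth inhibition calculated.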

Lipid bilayer [11] = test: Binding affinity to DPPC lipid bilayer assessed as pre-transition temperature at 1:20 drug to DPPC molar ratio by differential scanning calorimetric analysis; outline: as §1
Lipid bilayer [12] = test: Binding affinity to DPPC lipid bilayer assessed as pre-transition temperature at 1:2 drug to DPPC molar ratio by differential scanning calorimetric analysis; outline: as §1
HepG2 = test: Antiproliferative activity against human HepG2 cells assessed as cell growth at 10^-4 ug/ml after 48 hrs by sulforhodamine B assay relative to control; type: functional; conditions: HepG2, 48 h, read-out: Activity; outline: as §3
[13] = Binding affinity to multilamellar vesicles after 2 hrs by centrifugation method
Lipid bilayer [14] = test: Binding affinity to DPPC lipid bilayer assessed as melting temperature at 1:5 drug to DPPC molar ratio by differential scanning calorimetric analysis; outline: as §1
MCF7 = test: Antiproliferative activity against human MCF7 cells assessed as cell growth at 10^-4 ug/ml after 48 hrs by sulforhodamine B assay relative to control; type: functional; conditions: MCF7, 48 h, read-out: Activity; outline: as §3
Lipid bilayer [15] = test: Binding affinity to DPPC lipid bilayer assessed as melting temperature at 1:2 drug to DPPC molar ratio by differential scanning calorimetric analysis; outline: as §1
[16] = Binding affinity to multilamellar vesicles of DPPC at 1:10 to 1:2 drug to lipid molar ratio at 323 K by [31P]-NMR spectroscopic analysis; outline: as §2
Lipid bilayer [17] = test: Binding affinity to unilamellar vesicles of DPPC in D2O at 1:5 drug to lipid molar ratio at 323 K by 2D-NOESY spectroscopic analysis; outline: as §2
[18] = Binding affinity to multilamellar vesicles at 100 uM after 2 hrs by centrifugation method relative to control

Row | Activity (Lipid bilayer [1]) | Kapp [2] | IC50 [3] | Tm (Lipid bilayer [4]) | Activity [5] | Tm (Lipid bilayer [6]) | T (Lipid bilayer [7]) | Activity (Lipid bilayer [8]) | T (Lipid bilayer [9]) | Activity (Lipid bilayer [10]) | T (Lipid bilayer [11]) | T (Lipid bilayer [12]) | Kapp [13] | Tm (Lipid bilayer [14]) | Tm (Lipid bilayer [15]) | Activity [16] | SMILES | growth at 0.0001 µg/mL (K562) | growth at 0.0001 µg/mL (HepG2) | growth at 0.0001 µg/mL (MCF7) | Activity (Lipid bilayer [17]) | further results
1 | Dose-dependent effect | 229 M⁻¹ | 23.8 µg/mL (≈ 99.9 µM) | 40.7 °C | Dose-dependent effect | 41.1 °C | 32 °C | Active | 32 °C | Active | 32.3 °C | 30.3 °C | 313 M⁻¹ | 40.6 °C | 39.6 °C |  | O=c1cc(-c2ccccc2)oc2cccc(O)c12 [5-HYDROXYFLAVONE] | 26.7% | 88.8% | 28.6% |  | 
2 | Dose-dependent effect | 572 M⁻¹ | 22.1 µg/mL (≈ 92.8 µM) | 37.3 °C |  | 37.4 °C |  | Active |  | Active |  |  | 800 M⁻¹ | 37.1 °C | 36.9 °C | Active | O=c1cc(-c2ccccc2)oc2ccc(O)cc12 [6-HYDROXYFLAVONE] | 13.3% | 82.8% | 28.8% | Active | 
3 | Dose-dependent effect | 311 M⁻¹ | 24.2 µg/mL (≈ 102 µM) | 40.5 °C | Dose-dependent effect | 40.7 °C | 31.8 °C | Active |  | Active | 31.9 °C | 27.4 °C | 450 M⁻¹ | 40.4 °C | 39.8 °C |  | O=c1cc(-c2ccccc2)oc2cc(O)ccc12 [7-HYDROXYFLAVONE] | 22.3% | 98.8% | 26.6% |  | 
4 | Dose-dependent effect | 215 M⁻¹ | 18.2 µg/mL (≈ 67.3 µM) | 39.7 °C |  | 40.4 °C | 30.2 °C | Active | 32.9 °C | Active | 32.1 °C | 33.8 °C | 252 M⁻¹ | 40.6 °C | 40.9 °C | Active | O=c1cc(-c2ccccc2)oc2cc(O)c(O)c(O)c12 [BAICALEIN] | 16.7% | 70.6% | -8.9% | Active | 
5 | Dose-dependent effect | 532 M⁻¹ | 20.4 µg/mL (≈ 80.2 µM) | 39.8 °C |  | 40.6 °C | 30.4 °C | Active | 30.5 °C | Active | 31 °C | 31.6 °C | 759 M⁻¹ | 39.9 °C | 40.1 °C | Active | O=c1cc(-c2ccccc2)oc2cc(O)cc(O)c12 [CHRYSIN] | 38.3% | 76.7% | 25.9% |  | 
6 | Dose-dependent effect | 1820 M⁻¹ | > 100 µg/mL | 36.7 °C |  | 37.2 °C |  | Active |  | Active |  |  | 19600 M⁻¹ | 36.4 °C | 36.3 °C | Active | O=c1cc(-c2ccccc2)oc2ccccc12 [FLAVONE] | 56.8% | -7.6% | 50.3% |  | Activity [18]: 80%
